ChEMBL document CHEMBL1667800, “Synthesis, DNA/RNA affinity and antitumour activity of new aromatic diamidines linked by 3,4-ethylenedioxythiophene” (Eur J Med Chem, 2011)
Activity calls are given as the source filed them. The calls are words filed in the database; no cut-off is given here.

Assays:
Calf thymus DNA [1] = assay: Binding affinity to calf thymus DNA assessed as melting temperature at compound over DNA molar ratio of 0.3 at pH 7 by thermal denaturation assay; type: nucleic-acid assay; details: Bos taurus
In short: (§1)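 Thermal melting of ds-polynucleotide (ct-DNA or poly A-poly U) alone and with compound at the given r, Na-cacodylate pH 7.0, I = 0.05 mol dm^-3. Absorbance at 260 nm was followed versus temperature, with compound absorbance subtracted and the curve normalized. Tm was taken from the first-derivative maximum or by tangent. ΔTm = Tm(complex) − Tm(free nucleic acid).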

Nucleic Acid [2] = assay: Binding affinity to polu A-poly U assessed as melting temperature at compound over DNA molar ratio of 0.3 at pH 7 by thermal denaturation assay; type: nucleic-acid assay; in short: as §1
MCF7 = assay: Cytotoxicity against human MCF7 cells after 72 hrs by MTT assay; type: functional; details: MCF7, 72 h
In short: (§2)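 Cells were seeded at 2 × 10^4 cells/mL and attached overnight at 37 °C, 5% CO2. They were then exposed for 72 h to compounds from aqueous stocks (working solutions 10^-3–10^-6 mol dm^-3). MTT was added for 4 h at 37 °C, formazan dissolved in DMSO, and absorbance read at 570 nm. GI50 is the mean ± SD of three independent experiments run in triplicate.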

NCI-H358 = assay: Cytotoxicity against human NCI-H358 cells after 72 hrs by MTT assay; type: functional; details: NCI-H358, 72 h; in short: as §2
Caco-2 = assay: Cytotoxicity against human Caco2 cells after 72 hrs by MTT assay; type: functional; details: Caco-2, 72 h; in short: as §2
HEp-2 = assay: Cytotoxicity against human Hep2 cells after 72 hrs by MTT assay; type: functional; details: HEp-2, 72 h; in short: as §2
HeLa = assay: Cytotoxicity against human HeLa cells after 72 hrs by MTT assay; type: functional; in short: as §2
AGS = assay: Cytotoxicity against human AGS cells after 72 hrs by MTT assay; type: functional; in short: as §2
MIA PaCa-2 = assay: Cytotoxicity against human MIAPaCa2 cells after 72 hrs by MTT assay; type: functional; details: MIA PaCa-2, 72 h; in short: as §2
[3] = Cytotoxicity against MDCK cells after 72 hrs by MTT assay; type: cell-based, Canis lupus familiaris; details: dog; in short: as §2
Calf thymus DNA [4] = assay: Binding affinity to calf thymus DNA assessed as DNA CD band at compound over DNA molar ratio of > 0.3 by circular dichroism titration; type: nucleic-acid assay; details: Bos taurus
In short: (§3)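 CD titration of polynucleotide (2.0 × 10^-5 mol dm^-3, as phosphate) with added compound over a range of r = [compound]/[polynucleotide]. Na-cacodylate buffer, pH 7.0, I = 0.05 mol dm^-3, 1 cm quartz cuvette. ct-DNA was sonicated and filtered before use. Changes in the polynucleotide CD band and induced CD bands were followed.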

Calf thymus DNA [5] = assay: Binding affinity to calf thymus DNA minor groove assessed as DNA CD band at compound over DNA molar ratio of < 0.2 by circular dichroism titration; type: nucleic-acid assay; details: Bos taurus; in short: as §3
Nucleic Acid [6] = assay: Binding affinity to ds-RNA assessed as RNA CD band at compound over RNA molar ratio of < 0.2 by circular dichroism titration; type: nucleic-acid assay; in short: as §3
Calf thymus DNA [7] = assay: Binding affinity to calf thymus DNA assessed as melting temperature at compound over DNA molar ratio of 0.1 at pH 7 by thermal denaturation assay; type: nucleic-acid assay; details: Bos taurus; in short: as §1
Calf thymus DNA [8] = assay: Binding affinity to calf thymus DNA assessed as melting temperature at compound over DNA molar ratio of 0.2 at pH 7 by thermal denaturation assay; type: nucleic-acid assay; details: Bos taurus; in short: as §1
Calf thymus DNA [9] = assay: Binding affinity to calf thymus DNA assessed as hyperchromic effect at compound over DNA molar ratio of 0.2 by UV-Vis spectra; type: nucleic-acid assay; details: Bos taurus; in the assay text read “hypochromic effect” for “hyperchromic effect”
In short: (§4)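 UV-Vis titration of compound (c = 1.97 × 10^-5 mol dm^-3 in the shown example) with ct-DNA. Na-cacodylate buffer, pH 7.0, I = 0.05 mol dm^-3, 1 cm quartz cuvette. Absorbance at the maximum was tracked against c(ct-DNA). Ks and n were obtained by non-linear least-squares Scatchard fitting.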

Calf thymus DNA [10] = assay: Binding affinity to calf thymus DNA assessed as batochromic effect at compound over DNA molar ratio of 0.2 by UV-Vis spectra; type: nucleic-acid assay; details: Bos taurus; in short: as §4
Calf thymus DNA [11] = assay: Binding affinity to calf thymus DNA assessed as batochromic effect at compound over DNA molar ratio of 0.2 by fluorimetric titration; type: nucleic-acid assay; details: Bos taurus
In short: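 Fluorimetric titration of compound (about 1.0 × 10^-6 mol dm^-3) with ct-DNA. Excitation above 360 nm to avoid inner-filter effects. Na-cacodylate buffer, pH 7.0, I = 0.05 mol dm^-3. Emission at the maximum was plotted against c(ct-DNA). Ks and n were obtained by non-linear Scatchard fitting.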

| Compound | ΔTm (Calf thymus DNA [1]) | ΔTm (Nucleic Acid [2]) | GI50 (MCF7) | GI50 (NCI-H358) | GI50 (Caco-2) | GI50 (HEp-2) | GI50 (HeLa) | GI50 (AGS) | GI50 (MIA PaCa-2) | GI50 at 72 h [3] | Activity (Calf thymus DNA [4]) | Activity (Calf thymus DNA [5]) | Activity (Nucleic Acid [6]) | ΔTm (Calf thymus DNA [7]) | ΔTm (Calf thymus DNA [8]) | Activity (Calf thymus DNA [9]) | Activity (Calf thymus DNA [10]) | Activity (Calf thymus DNA [11]) |
| --- | --- | --- | --- | --- | --- | --- | --- | --- | --- | --- | --- | --- | --- | --- | --- | --- | --- | --- |
| N=C(Nc1ccccc1)c1sc(C(=N)Nc2ccccc2)c2c1OCCO2 | 0 °C | 0 °C | 129 µM | 112 µM | 134 µM | 100 µM | 138 µM | 114 µM | 128 µM | 79.5 µM |  |  |  |  |  |  |  |  |
| CC(C)CNC(=N)c1ccc(-c2sc(-c3ccc(C(=N)NCC(C)C)cc3)c3c2OCCO3)cc1 | 15 °C | 5.2 °C | 7.3 µM | 73.3 µM | 42.8 µM | 9.9 µM | 18.8 µM | 59.3 µM | 4.9 µM | 59.7 µM | Active | Active | inactive | 9 °C | 9 °C | Active | Active | Active |
| N=C(NC1CCCC1)c1ccc(-c2sc(-c3ccc(C(=N)NC4CCCC4)cc3)c3c2OCCO3)cc1 | > 16 °C | 1.4 °C | 7.8 µM | 62.2 µM | 41 µM | 61.3 µM | 26.7 µM | 45 µM | 10.9 µM | 50 µM | Active | Active | inactive | 12.3 °C | 15.2 °C | Active | Active | Active |
